KCNQ1 pot – human KCNQ1 channel potentiation or activation | P51787 | CHO-K1 KCNQ1, thallium flux FluxOR fluorescence; stronger effect = higher value | B-score at 10 µM | actives 0.35% (n = 310,000) | AID 2648;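 active = fluorescence ratio B-score, a plate-corrected score, at least three library SD, with initial intensity B-score within 5 SD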
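System: Stable KCNQ1 CHO-K1 line | Incubation: 90 min dye loading and 20 min compound exposure, both at room temperature | Measure: Ratio B score | Medium: Assay buffer for compound exposure, DMSO matched across wells | Compound dosing: Single-concentration screen | Probe or stimulus: K+/Tl+ depolarizing stimulus | Measured by: Kinetic FluxOR fluorescence, 10 s baseline plus 110 s post-stimulus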
KCNQ1 inh – human KCNQ1 channel inhibition; P51787; CHO-K1 KCNQ1, FluxOR thallium flux fluorescence; stronger effect = higher value; B-score at 10 µM; actives 1.3% (n = 310,000); AID 2642;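 active = compounds whose thallium flux B-score, printed positive for inhibition, exceeds three library SD while starting fluorescence stays within three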;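 also: channel opened by potassium depolarization with thallium stimulus after 20 min compound exposure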
KCNK9 block – inhibitors of human KCNK9 two-pore domain potassium channel | actives 1.2% (n = 310,000) | HEK293 KCNK9, FluxOR thallium flux fluorescence; stronger effect = lower value | Q9NPC2 | B-score at 10 µM;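 active = ratio B-score over 3 SD below the library mean, with starting fluorescence within 5 SD of its mean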;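 also: negative B-score means less thallium flux so channel inhibition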
hERG protect – compounds protecting human hERG from proarrhythmic drug block | actives 0.51% (n = 310,000) | activation (rescue from dofetilide block), less the hit threshold, % at 10 µM | AID 1511 | CHO-hERG, FluxOR thallium flux, dofetilide IC70 present;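 active = activation above the mean of controls blocked by dofetilide plus 5 SD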;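 also: thallium influx through hERG after potassium depolarization seen as dye fluorescence rise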
KCNK3 block – human KCNK3 channel inhibition, primary screen; O14649; CHO-KCNK3 thallium flux, FluxOR fluorescence; stronger effect = lower value; B-score at 10 µM; actives 0.84% (n = 340,000);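 active = B-score under library mean minus 4 SD, starting fluorescence ratio at most library mean plus 5 SD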;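 also: more negative B-score means stronger inhibition of thallium flux through KCNK3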
Kir21 block – inhibitors of mouse Kir2.1 inward-rectifier potassium channel; P35561; HEK293-Kir2.1, FluxOR thallium flux fluorescence; stronger effect = lower value; B-score at 10 µM; actives 0.85% (n = 310,000);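 active = fluorescence ratio B-score at or below minus 3 SD of library scores, with starting-brightness B-score within 2 SD, cut at about -4.2 in these data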;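 also: channel flux triggered by added potassium and thallium sulfate stimulus; B-score of peak minus minimum fluorescence over baseline after thallium stimulus; more negative B-score means stronger Kir2.1 block with less thallium influx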
Target sequence (P35561 whole entry, looked up): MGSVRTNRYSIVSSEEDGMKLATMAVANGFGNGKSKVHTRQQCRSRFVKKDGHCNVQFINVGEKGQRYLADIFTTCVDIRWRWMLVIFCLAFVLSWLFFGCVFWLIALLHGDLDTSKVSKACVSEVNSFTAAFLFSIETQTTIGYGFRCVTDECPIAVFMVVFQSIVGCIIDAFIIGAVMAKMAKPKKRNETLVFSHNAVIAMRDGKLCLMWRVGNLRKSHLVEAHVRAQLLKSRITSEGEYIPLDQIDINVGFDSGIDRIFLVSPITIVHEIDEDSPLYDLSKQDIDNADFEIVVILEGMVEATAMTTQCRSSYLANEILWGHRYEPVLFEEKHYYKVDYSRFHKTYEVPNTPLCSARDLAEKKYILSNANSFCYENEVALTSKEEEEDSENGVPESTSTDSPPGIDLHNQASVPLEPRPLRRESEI
Active calls of the source: *; i = inactive; · = no result given. An excerpt weighted towards active compounds, which were near 3.7% of everything screened.

SMILES | KCNQ1 pot | KCNQ1 inh | KCNK9 block | hERG protect | KCNK3 block | Kir21 block
Oc1ccccc1-c1nc2c3ccccc3c3ccccc3c2[nH]1 | i | 6* | i | -3.1 | i | 0.23
COc1ccc(OCCCC(=O)OCC(=O)N2CCN(S(=O)(=O)c3ccc(C)cc3C)CC2)cc1 | · | · | · | · | i | ·
CCOc1ccccc1NC(=O)CN1CCC(C(=O)c2ccc(F)cc2)CC1 | i | i | -7.07* | -4.8 | i | -0.13
COc1ccc(C(=O)N/N=C/c2sc(N3CCOCC3)nc2-c2ccccc2)cc1OC | i | i | i | -41.2 | i | 2.22
NC(=O)c1cc([N+](=O)[O-])ccc1NCc1ccc(C(=O)O)cc1 | · | · | · | · | i | ·
Cc1ccccc1S(=O)(=O)c1c(C)cc(C)n(C(C)C)c1=O | i | i | i | -6.6 | i | -4.41*
O=C(Nc1ccccc1)c1nc2ccccc2s1 | i | i | i | -10.3 | i | 0.83
CC(NC(=O)COC(=O)c1cc(NS(=O)(=O)c2ccc(Cl)c([N+](=O)[O-])c2)ccc1O)C1CC2CCC1C2 (stereo not given) | i | 11* | i | -12.7 | i | -1.42
O=C1CCCN1CCCNc1nc2c(S(=O)(=O)c3ccc(Br)cc3)nnn2c2ccccc12 | i | i | i | -4.3 | i | 1.67
OCC1(CCc2ccccc2)CCN(Cc2cc(Cl)ccc2O)CC1 | i | i | i | -13.7 | i | -4.79*
COc1cc(C(=O)N/N=C/c2ccc(OC(=O)c3ccccc3Cl)c(OC)c2)ccc1O | i | 6* | i | -18.0 | i | 0.1
O=Cc1ccc(N2N=C(c3ccccc3)CC2c2ccccc2)cc1 (stereo not given) | i | 8* | i | -14.1 | i | 0.08
CN1C(=S)SC2CS(=O)(=O)CC21 (stereo not given) | i | i | i | -1.3 | i | -0.06
Cc1sc2ncnc(N3CCC(C(=O)NNC(=O)c4ccc(Cl)cc4)CC3)c2c1C | i | i | i | -14.8 | i | 1.13
COc1ccc(C(CC(=O)NC(C)c2ccc(-c3ccccc3)cc2)NC(C)=O)cc1 (stereo not given) | i | i | i | -3.0 | i | 0.15
COc1cc(OC)c2c(-c3ccccc3)cc(=O)oc2c1C(CCN1CCN(c2ccccc2)CC1)c1ccc(N(C)C)cc1 (stereo not given) | i | i | i | -13.8 | i | -0.45
Cc1ccc(CN2CCSc3ccc(C(=O)NCc4ccco4)cc32)cc1 | i | i | -7.1* | -9.9 | i | -1.56
Cc1cc(C(=O)NC2CCCc3c2cnn3-c2ccc(C(C)(C)C)cc2)nn1C (stereo not given) | i | 8* | i | -22.8 | i | -0.84
CC1(C)CC=CC(COC(=O)c2ccccc2C(=O)O)C1 (stereo not given) | · | · | · | · | i | ·
Clc1cc(Br)ccc1OCCOCCOc1cccc2cccnc12 | i | i | i | -1.8 | i | -0.73
CCc1nccn1S(=O)(=O)c1ccc2ccc(C)cc2c1 | 28* | i | i | 26.9* | i | -1.21
COc1ccc(Cl)cc1C(=O)CSc1nc(N)cc(N)n1 | i | i | i | -14.1 | i | -4.72*
CCC1([N+](=O)[O-])COC(c2ccc(OC)cc2)OC1 (stereo not given) | · | · | · | · | i | ·
CC(=O)c1c(C)[nH]c(C(=O)OCC(=O)Nc2ccc(C)cc2[N+](=O)[O-])c1C | i | 6* | i | -10.5 | i | 0.02
S=C(NCCC(c1ccccc1)c1ccccc1)Nc1ccccc1Cl | i | 12* | i | -16.4 | i | -0.91
SMILES | KCNQ1 pot | KCNQ1 inh | KCNK9 block | hERG protect | KCNK3 block | Kir21 block
O=C(O)C1CCCN1S(=O)(=O)c1ccc(F)cc1 (stereo not given) | i | i | i | -2.6 | i | -1.74
COc1ccccc1C(=O)NCCC(=O)NCC1CCCO1 (stereo not given) | · | · | · | · | i | ·
COc1ccc(NC2=C(C(C)=O)C(c3ccc(N(C)C)cc3)C(C(C)=O)C(C)(O)C2)cc1 (stereo not given) | i | i | i | -6.6 | i | 0.05
CCCn1c(N)c(C(=O)CSc2ncnc3sccc23)c(=O)n(C)c1=O | · | · | · | · | i | ·
C=C(C)C(=O)OCC(=O)NCc1ccccc1 | i | i | i | -9.8 | i | 0.14
COc1cccc(CC(=O)OCC(=O)N(C)CC(=O)Nc2ccccc2Cl)c1 | · | · | · | · | i | ·
COc1ccc(C2C(C(C)=O)=C(Nc3ccccc3)CC(C)(O)C2C(C)=O)cc1OC (stereo not given) | i | i | i | 2.8 | i | -0.26
COc1cccc(CN(C(=O)Cc2c[nH]c3ccccc23)C(C(=O)NC2CCCCC2)c2cccs2)c1 (stereo not given) | i | 7* | i | -14.4 | i | -1.64
CC(C)N(Cc1ccccc1)C(=S)NCc1ccccc1 | i | i | i | -9.3 | i | -4.21*
CCCC(=O)Nc1cccc(NC(=O)c2ccc(C)c([N+](=O)[O-])c2)c1 | i | i | i | -13.8 | i | -4.82*
COc1cccc(-c2cccc(NC(=O)C3CCN(Cc4cccc(C)n4)CC3)c2)c1 | i | i | i | -11.3 | i | 0.63
O=C(NC(=S)Nc1cccc(Cl)c1N1CCCCC1)c1cccs1 | 24* | i | i | 7.2* | i | -2.26
Cc1ccsc1/C=C/C1=Cc2c(sc(NC(=O)CSc3n[nH]c(N)n3)c2C#N)C(C)(C)C1 | i | 8* | i | -17.2 | i | -1.36
Nc1nc(SCc2cccnc2)c2ncn(C3OC(CO)C(O)C3O)c2n1 (stereo not given) | · | · | · | · | i | ·
O=CN/C=C/c1cc(O)ccc1O | · | · | · | · | i | ·
CN(C(=O)COc1cc(=O)n(C)c2ccccc12)c1ccc(Cl)cc1 | i | i | i | -11.6 | i | -0.56
CCc1c(C)nc2cc(-c3ccc(OC)c(OC)c3)nn2c1NCC1CC1 | i | i | -6.68* | -28.1 | i | 0.82
COc1ccc(C2CC(c3ccccc3)=NN2c2ccc(C(N)=O)cc2)cc1 (stereo not given) | i | 10* | i | -8.5 | i | -0.04
COc1ccc(S(=O)(=O)N2CCSC2c2ccccc2)cc1 (stereo not given) | i | i | i | -9.2 | i | -3.12
O=C(Nc1ccc2oc(-c3cccnc3)nc2c1)c1ccc(Br)o1 | i | i | i | -6.0 | i | 0.28
CCCCN1C2=C(C(=O)CCC2)C(c2ccc(Cl)c(Cl)c2)C2=C1c1ccccc1C2=O (stereo not given) | i | i | i | -9.4 | -9.89* | -1.05
CC(=O)c1cn(S(=O)(=O)c2ccccc2)c2ccccc12 | i | i | i | -1.3 | i | -2.36
O=C(C=P(c1ccccc1)(c1ccccc1)c1ccccc1)c1ccccc1-c1ccccc1C(=O)C=P(c1ccccc1)(c1ccccc1)c1ccccc1 | · | · | · | · | i | ·
OC(CNCC1(N2CCCCC2)CCCCC1)COc1ccc(Cl)cc1Cl (stereo not given) | i | i | i | -9.3 | i | -9.28*
O=C(Nc1cc([N+](=O)[O-])ccc1O)c1cccc([N+](=O)[O-])c1 | i | 7* | i | -9.1 | i | 0.58

Assay outcomes as filed in PubChem BioAssay.
